pEC50, pIC50: −log10 of the molar value. The source made the active and inactive calls. The rule behind the calls is not given here.
Key:
[1] = Selectivity index, TC50 for african green monkey BSC1 cells after 20 hrs to EC50 for Vaccinia virus WR in BSC1 cells after 20 hrs by cell protection assay; type: toxicity, cell-based, BSC-1; conditions: read-out: Selectivity Index
[2] = Cytotoxicity against african green monkey BSC1 cells after 20 hrs WST-1 based assay; type: cell-based, BSC-1; conditions: chlorocebus aethiops, read-out: TC50
In short: (§1)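 Uninfected BS-C-1 cells in phenol red-free medium, seeded 5000 (20 h), 1000 (3-day) or 200 (5-day) cells/well, exposed next day to compound in two-fold serial dilutions (top 200 µM; 1% DMSO final) at 37°C. WST-1 added 30 min, A450 read. Triplicates; percent cytotoxicity vs DMSO fitted four-parameter sigmoidal for TC50.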

Vaccinia virus [3] = assay: Antiviral activity against Vaccinia virus WR in BSC1 cells assessed as retention of antiviral potency by measuring exogenous double stranded DNA trapping; type: functional, organism-based; conditions: Orthopoxvirus vaccinia, BSC-1
Vaccinia virus [4] = assay: Inhibition of Vaccinia virus DNA synthesis in by rapid plate assay; type: functional, organism-based; conditions: Orthopoxvirus vaccinia
Vaccinia virus [5] = assay: Antiviral activity against Vaccinia virus WR in BSC1 cells assessed as reduction in plaque formation after 20 hrs; type: functional, organism-based; conditions: Orthopoxvirus vaccinia, BSC-1, 20 h
[6] = Cytotoxicity against african green monkey BSC1 cells after 72 hrs WST-1 based assay; type: cell-based, BSC-1; conditions: chlorocebus aethiops, read-out: TC50; in short: as §1
[7] = Cytotoxicity against african green monkey BSC1 cells after 120 hrs WST-1 based assay; type: cell-based, BSC-1; conditions: chlorocebus aethiops, read-out: TC50; in short: as §1
Vaccinia virus [8] = assay: Antiviral activity against Vaccinia virus WR in BSC1 cells assessed as protection from virus-induced lysis of cell monolayer after 20 hrs; type: functional, organism-based; conditions: Orthopoxvirus vaccinia, BSC-1, 20 h
[9] = Selectivity index, TC50 for african green monkey BSC1 cells after 72 hrs to EC50 for Vaccinia virus WR in BSC1 cells after 72 hrs by cell protection assay; type: toxicity, cell-based, BSC-1; conditions: read-out: Selectivity Index
[10] = Cytotoxicity against african green monkey BSC1 cells up to 200 uM after 20 to 120 hrs WST-1 based assay; type: cell-based; conditions: chlorocebus aethiops, bsc-1; in short: as §1
Vaccinia virus [11] = assay: Antiviral activity against Vaccinia virus WR in BSC1 cells assessed as reduction in plaque formation up to 200 uM after 20 hrs; type: functional, organism-based; conditions: Orthopoxvirus vaccinia, BSC-1
Vaccinia virus [12] = assay: Antiviral activity against Vaccinia virus WR in BSC1 cells assessed as protection from virus-induced lysis of cell monolayer up to 200 uM after 20 hrs; type: functional, organism-based; conditions: Orthopoxvirus vaccinia, BSC-1

| Compound | selectivity ratio at 20 h [1] | CC50 at 20 h [2] | Activity (Vaccinia virus [3]) | pIC50 (Vaccinia virus [4]) | pEC50 (Vaccinia virus [5]) | CC50 at 72 h [6] | CC50 at 120 h [7] | pEC50 (Vaccinia virus [8]) | selectivity ratio at 72 h [9] | Activity [10] | Activity (Vaccinia virus [11]) | Activity (Vaccinia virus [12]) |
| --- | --- | --- | --- | --- | --- | --- | --- | --- | --- | --- | --- | --- |
| Cc1ccc2c(Sc3ccc(Cl)cc3)c(C(=O)O)[nH]c2c1 | > 1.5 | > 200 µM | Active | 4.37 | 4.12 | 174 µM | 120 µM | – | – | – | – | – |
| COC(=O)c1cccc2c1-c1ccccc1/C2=N\O | 13.2 | 127 µM | Active | 3.97 | 5.00 | – | 20 µM | 5.02 | 3.2 | – | – | – |
| Cc1csc2c(N3CCN(C(=O)NC(C)(C)C)CC3)ncnc12 | 3.1 | 157 µM | Active | 4.92 | 4.82 | – | 40 µM | 4.30 | – | – | – | – |
| N=C1/C(=C/c2coc3ccccc3c2=O)C(=O)N=C2SC=NN12 | > 1 | > 200 µM | Active | 4.12 | – | > 200 µM | 50 µM | – | – | – | – | – |
| O=C(O)Cn1c2ccc(Cl)cc2c2nc3ccccc3nc21 | – | > 100 µM | Active | – | 4.30 | 13 µM | 30 µM | 4.00 | – | – | – | – |
| Cc1cc(OC(=O)c2ccco2)nc(SCc2c(Cl)cccc2Cl)n1 | > 2 | > 100 µM | Active | 4.28 | 4.12 | > 100 µM | > 100 µM | 4.00 | – | – | – | – |
| CCNc1nc(SCc2ccc(Cl)cc2)nc2sc3c(c12)CCN(C)C3 | 2.6 | 115 µM | Active | 3.89 | 4.82 | – | 5 µM | 4.35 | – | – | – | – |
| N=C1S/C(=C/c2ccco2)C(=O)N1c1nccs1 | > 1.2 | > 100 µM | Active | 4.49 | 4.12 | > 100 µM | 50 µM | 4.10 | – | – | – | – |
| COc1ccc(-c2cc3ccccn3c2C(=O)c2cccnc2)c(OC)c1 | > 2.3 | > 200 µM | inactive | 4.60 | 4.00 | 152 µM | 60 µM | 4.06 | – | – | – | – |
| CC(=O)n1c2ccccc2c2nc(C)sc21 | > 1 | > 200 µM | Active | 3.95 | 4.00 | > 200 µM | 75 µM | – | – | – | – | – |
| N/N=C1\CCCc2c1[nH]c1ccc(C(=O)NN)cc21 | – | > 200 µM | inactive | – | 4.00 | 35 µM | – | 3.71 | – | – | – | – |
| Cc1ccc2nc(Cl)c3cc(C(=O)N(CCN(C)C)Cc4ccco4)sc3c2c1 | – | – | – | 5.00 | – | – | – | – | – | Toxic | inactive | inactive |
| CCOC(=O)CCc1c(CC(=O)OCC)c[nH]c1/C=N/O.Cl | – | – | – | 5.42 | – | – | – | – | – | Toxic | inactive | inactive |
| COc1ccc2c(c1)C=C/C(=C\c1sc3ccccc3[n+]1C)N2C.[Cl-] | – | – | – | 5.40 | – | – | – | – | – | Toxic | inactive | inactive |
| CCOC(=O)c1cnc2c(C)c(C)ccc2c1NCCCN(C)C | – | – | – | 5.30 | – | – | – | – | – | Toxic | inactive | inactive |
| Nc1ccn(C[C@@H](CO)OCP(=O)(O)O)c(=O)n1 [CIDOFOVIR] | > 3.8 | > 500 µM | Active | – | 4.30 | > 500 µM | 300 µM | – | – | – | – | – |
| OC(CN1CCNCC1)Cn1c2ccc(Br)cc2c2cc(Br)ccc21 (centres undefined) | – | – | – | 5.20 | – | – | – | – | – | Toxic | inactive | inactive |
| CCC/N=c1\cc(-c2ccccc2)oc2ccc(C)cc12 | – | > 200 µM | inactive | – | 4.60 | – | 10 µM | 4.24 | – | – | – | – |
| O=C1/C(=C/C2CCCO2)CC/C1=C\C1CCCO1 (centres undefined) | > 1 | > 100 µM | Active | 3.62 | 4.30 | > 100 µM | 50 µM | 4.00 | – | – | – | – |
| O=C(NCCCN1CCCC1)c1cc2c(Cl)nc3ccccc3c2s1 | – | – | – | 5.00 | – | – | – | – | – | Toxic | inactive | inactive |
| CCn1c2ccccc2c2ccc(/C=N/n3cnnc3)cc21 | > 4 | > 200 µM | Active | 3.88 | 4.30 | 36 µM | 3 µM | 4.30 | – | – | – | – |
| Cc1cc(/N=C/c2cc(Cl)cc(Cl)c2O)no1 | > 2.1 | > 200 µM | Active | 4.52 | 4.12 | 50 µM | 20 µM | 4.02 | – | – | – | – |
| CC1=CC(C)(C)N=C(Nc2nc(C)c3cc(C)cc(C)c3n2)N1 | – | – | – | 5.28 | – | – | – | – | – | Toxic | inactive | inactive |
| Cc1c(/N=C/c2cc(Br)cc(Br)c2O)cccc1C(=O)O | > 2 | > 200 µM | Active | 4.59 | 4.12 | 38 µM | 20 µM | 4.00 | – | – | – | – |
| O=C(O)c1ccc(CS(=O)(=O)c2ccccc2)o1 | – | – | – | 5.13 | – | – | – | – | – | Toxic | inactive | inactive |
| O=C(Nc1ccccc1C(=O)O)OCC1c2ccccc2-c2ccccc21 | > 1.9 | > 200 µM | Active | 4.59 | 4.12 | 40 µM | 20 µM | – | – | – | – | – |
| CN(C)c1ccc(-c2cccc(-c3ccc(N(C)C)cc3)[o+]2)cc1 | – | – | – | 5.52 | – | – | – | – | – | Toxic | inactive | inactive |
| Cc1cc(NCCN2CCCCC2)c2ccc3ccccc3c2n1 | – | – | – | 5.22 | – | – | – | – | – | Toxic | inactive | inactive |
| Cc1ccc2oc(-c3ccccc3)c/c(=N\CCO)c2c1 | > 3.5 | > 200 µM | inactive | 4.60 | 4.40 | – | 12 µM | 4.24 | – | – | – | – |

From ChEMBL document CHEMBL1140145, “Identification of non-nucleoside DNA synthesis inhibitors of vaccinia virus by high-throughput screening” (J Med Chem, 2008)
